PfG6PD inh: PfG6PD (Plasmodium falciparum) enzyme inhibition; PfGluPho enzyme, NADPH resazurin-diaphorase fluorescence; inhibition, % at 20 µM; 350,000 tested, 0.78% active; AID 504690;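 active = inhibition reaching at least a set limit at 20 µM in the primary screen, cut at about 59% in these data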;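 note: 0% = DMSO wells with substrate and 100% = DMSO wells lacking glucose-6-phosphate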
HKDC1 inh: blocks human hexokinase HKDC1 activity; 340,000 tested, 0.16% active; AID 493160; recombinant HKDC1, G6PDH/diaphorase resazurin coupled fluorescence; Q2TB90; inhibition, % at 20 µM;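 active = inhibition above about 35% when tested at 20 µM, limit read from the data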;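 note: plate controls were DMSO wells with enzyme for no effect and DMSO wells lacking enzyme for full effect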
Target sequence (Q2TB90 whole entry, looked up): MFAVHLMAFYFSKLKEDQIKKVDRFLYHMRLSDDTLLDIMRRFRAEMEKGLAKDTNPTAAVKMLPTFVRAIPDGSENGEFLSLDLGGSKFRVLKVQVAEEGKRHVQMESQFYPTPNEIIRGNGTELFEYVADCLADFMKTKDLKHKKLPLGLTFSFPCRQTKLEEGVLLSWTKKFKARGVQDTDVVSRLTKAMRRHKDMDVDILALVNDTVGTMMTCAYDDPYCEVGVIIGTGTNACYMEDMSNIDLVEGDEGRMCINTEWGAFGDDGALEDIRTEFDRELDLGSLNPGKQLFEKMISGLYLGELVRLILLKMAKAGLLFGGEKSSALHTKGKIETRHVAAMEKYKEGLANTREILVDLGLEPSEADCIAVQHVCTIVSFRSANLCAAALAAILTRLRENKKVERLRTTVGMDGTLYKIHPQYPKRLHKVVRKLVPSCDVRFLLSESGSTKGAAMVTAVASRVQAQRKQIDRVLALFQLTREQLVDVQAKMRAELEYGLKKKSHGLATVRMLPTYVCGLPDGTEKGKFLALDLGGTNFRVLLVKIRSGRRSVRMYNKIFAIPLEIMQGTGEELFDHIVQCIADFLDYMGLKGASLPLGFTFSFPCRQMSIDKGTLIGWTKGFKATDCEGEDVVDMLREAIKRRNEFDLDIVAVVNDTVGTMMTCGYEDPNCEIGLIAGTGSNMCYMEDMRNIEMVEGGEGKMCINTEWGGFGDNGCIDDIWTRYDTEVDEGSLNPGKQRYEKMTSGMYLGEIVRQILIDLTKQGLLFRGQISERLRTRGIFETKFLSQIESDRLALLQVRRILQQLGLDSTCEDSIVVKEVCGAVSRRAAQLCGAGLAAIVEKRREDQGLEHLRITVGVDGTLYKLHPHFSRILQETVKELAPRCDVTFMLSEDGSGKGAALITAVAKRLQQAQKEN
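Incubation: 90 min at room temperature in dark / Material: recombinant HKDC1 (HK5) hexokinase enzyme, produced in-house / Quantity: enzyme 5 µg/mL final / Compound: one dose of 20 µM, 1% DMSO / Reagent: glucose and ATP substrates / Buffer or medium: Tris pH 8.0 buffer with MgCl2, Tween-20, BSA, BME / Technique: resorufin fluorescence at 613 nm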
Diaph inh CS: diaphorase inhibition or chemical oxidation counter-screen; diaphorase resazurin-to-resorufin fluorescence, NADH, 16 min; bacterial (C. kluyveri) enzyme, not human; inhibition, % at 20 µM; 190,000 tested, 0.69% active; AID 1217;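 active = primary screen inhibition at 20 µM above a set limit, cut at about 50% in these data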;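 note: plate controls were DMSO with full reaction for no effect and wells lacking NADH for full effect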
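System: Diaphorase enzyme from Clostridium kluyveri | Amount: Enzyme working solution with 0.14 U/mL diaphorase | Benchmarks: No-NADH positive control and DMSO neutral control | Signal: Fluorescence of resorufin formed from resazurin, Ex 544/Em 590 nm | Schedule: 16-min room-temperature incubation before reading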
G6PDH CS: L. mesenteroides G6PDH inhibition counter-screen; Purified L. mesenteroides G6PDH, diaphorase/resazurin coupled fluorescence, 45 min; inhibition, % at 5 µM; 200,000 tested, 0.12% active; in the data active = inhibition above about 50%
PfG6PD confirm: confirmation of Plasmodium falciparum G6PD inhibitors. recombinant PfGluPho, NADPH-diaphorase-resazurin fluorescence. 2,400 tested, 34% active. inhibition, % at 20 µM. shares compounds with PfG6PD inh;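 active = inhibition of at least 50% at 20 µM in any single replicate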;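 note: 0% = DMSO with substrate and 100% = DMSO lacking glucose-6-phosphate substrate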
Diaphorase 10uM: counter-screen for P. falciparum G6PD inhibitors: diaphorase inhibitors, oxidizers | shares compounds with PfG6PD inh | diaphorase-coupled resazurin reduction, fluorescence, NADPH 10 uM | inhibition, % at 20 µM | 820 tested, 39% active | AID 504862;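 active = average inhibition reaching 50% or more with the compound at 20 µM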;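 note: resorufin red fluorescence formed as diaphorase reduces resazurin using NADPH; 0% = DMSO with enzyme and 100% = DMSO without enzyme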
Diaphorase 30uM: counter-screen for P. falciparum G6PD inhibitors: diaphorase inhibitors, oxidizers; Diaphorase/resazurin coupled assay, resorufin fluorescence, 30 uM NADPH; inhibition, % at 20 µM; 820 tested, 29% active; shares compounds with PfG6PD inh;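 active = inhibition averaging 50% or more, tested at 20 µM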;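 note: 0% = DMSO with enzyme and 100% = DMSO wells lacking diaphorase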
* hit, by the source's call; . = no result given; ! = not active in a repeat. Only some compounds are listed: those with a hit (about 1.3% of all), similar ones and a draw of the others.

SMILES	PfG6PD inh	HKDC1 inh	Diaph inh CS	G6PDH CS	PfG6PD confirm	others
CC(=O)Nc1ccc2c(=O)n(-c3ccccc3)sc2c1	127*	.	.	.	105*	Diaphorase 10uM=-16;Diaphorase 30uM=1
CCOc1ccc(S(=O)(=O)NCc2ccccc2)cc1C(N)=O	42	-7	16	6	.
CC(CNC(=O)c1ccccc1Cl)c1ccccc1 (configuration not stated)	5	1	.	.	.
CC[n+]1c(C)sc2c3ccsc3ccc21	70*	-11	34	1	27
COc1ccccc1CCn1c(N)cc(=O)[nH]c1=O	-2	-1	.	.	.
Cc1cccc(/C=N\NC(=O)c2sccc2-n2cccc2)c1	71*	-2	2	-2	42
COc1ccc(/C(O)=C2/C(=O)C(=O)N(c3ccccn3)C2c2cccc(Cl)c2)cc1 (configuration not stated)	-4	13	.	.	.
O=C(CNC(=O)c1ccccc1)NCC(=O)OCC(=O)c1ccc([N+](=O)[O-])cc1	59*	-9	15	-9	55*	Diaphorase 10uM=-18;Diaphorase 30uM=-16
CCOC(=O)c1cc2c(=O)n3cccc(C)c3nc2n(Cc2ccco2)c1=NC(=O)c1cccnc1	60*	25	31	-30	-1
O=c1nc(/C=C/c2cccn2-c2ccc([N+](=O)[O-])cc2)cc(C(F)(F)F)[nH]1	1	16	33	7	.
O=S(=O)(Nc1c(O)ccc2ccccc12)c1ccccc1	75*	32	.	.	52*	Diaphorase 10uM=25;Diaphorase 30uM=22
Cc1cc(Oc2ccc(OCC(N)=O)nn2)nc(Cl)n1	-6	-9	10	6	.
COCCn1c2nc(=O)n(-c3ccccc3)c(=O)c-2nc2ccccc21	59*	.	.	.	38
O=C(NCCC(=O)N1CCN(c2ccccn2)CC1)c1ccc(Br)cc1	-3	-7	.	.	.
O=C1c2ccccc2C(=O)c2c1cccc2N(CCO)CCO	12	8	.	.	.
Cc1ccc(-n2c(N)c(C(=O)NCc3cccnc3)sc2=S)cc1	68*	-7	-1	13	7
COc1ccccc1CNC(=O)CCCNC(=O)Cn1cnc2sc(C)c(C)c2c1=O	-2	-1	.	.	.
COc1cc(OC)c(OC)cc1/C=C/c1ccnc2ccccc12	87*	4	.	.	14
COc1ccc(N2C(=S)N(C(=O)c3ccccc3)C(=Nc3ccccc3)C2=Nc2ccccc2)cc1	64*	-12	.	.	31
N#CC1=C2SCN(Cc3ccco3)CN2C(=O)CC1c1ccccc1F (configuration not stated)	67*	2	46	30	30
CCSc1nnc(NC(=O)c2ccc3ccccc3n2)s1	71*	0	14	6	43
Cc1ccc(NC(=O)c2cc(C)n(-c3ccccc3)c2C)cc1	95*	-6	14	-5	53*	Diaphorase 10uM=53*;Diaphorase 30uM=34
COc1ccc(Cl)cc1C=CC=Nc1ccccc1O	76*	22	.	.	19
COc1ccc(C(=O)CSc2nccn2C)c(OC)c1	-5	-1	.	.	.
c1ccc(-n2ncc3c(NC4CCCCCC4)ncnc32)cc1	96*	1	.	.	21
SMILES	PfG6PD inh	HKDC1 inh	Diaph inh CS	G6PDH CS	PfG6PD confirm	others
N#Cc1cc(-c2ccccc2)nn1-c1ccccc1	80*	31	38	-26	34
COc1ccccc1NS(=O)(=O)c1cc(NC(=O)C(C)C)ccc1N1CCCCC1	61*	-2	19	4	18
CCn1c(C)nc2cc(C(=O)N/N=C/c3ccc(O)c(O)c3O)ccc21	85*	15	75*	23	90*	Diaphorase 10uM=86*;Diaphorase 30uM=89*
COc1ccc(Cn2c(CO)cnc2SCC(=O)Nc2cccc(NC(C)=O)c2)cc1	-8	-4	.	.	.
Cc1[nH]c2ccccc2c1/C=N/NC(N)=S	6	-3	.	.	.
Cc1nn(CCC(N)=S)c2nc(-c3cccs3)cc(C(F)(F)F)c12	62*	0	22	-18	7
CCc1cc(-c2n[nH]c(C)c2-c2nc3ccccc3n2C)c(O)cc1O	61*	1	11	19	49*	Diaphorase 10uM=28;Diaphorase 30uM=26
Cc1cc(C)cc(-n2c(SCC(=O)NCc3ccc4c(c3)OCO4)nc3ccccc3c2=O)c1	5	-8	15	-9	.
C/C(=N\NC(=O)c1cc(C2CC2)nc2ccccc12)c1ccc(C)s1	-20	-5	4	11	.
CCN1CCN(Cc2ccc(NC(=O)c3ccc(C)c(/C=C/c4cnc(Nc5cc(N6CCNCC6)nc(C)n5)cn4)c3)cc2C(F)(F)F)CC1	66*!	6	.	.	31
Cc1c(C(=O)Nc2ccncc2)sc2nc(-c3ccccc3)cn12	78*	-3	13	-12	24
O=C(Nc1ccccc1F)c1ccc(C(=O)c2ccccc2)cc1	18	-3	.	.	.
Cc1ccc(CNC(=O)c2ccc(F)c(S(=O)(=O)N3CCOCC3)c2)cc1	1	-5	.	.	.
NC(CSC1(c2ccc(Cl)cc2)c2ccccc2-c2ccccc21)C(=O)O (configuration not stated)	44	10	.	.	.
CC(=O)Nc1ccc(S(=O)(=O)N2CCC(N3CCCCC3)CC2)cc1	-26	-3	.	.	.
Cc1cc(NC(=O)c2ccc(-c3ccccc3[N+](=O)[O-])o2)no1	10	3	.	.	.
O=C(Nc1ccc(N2CCOCC2)c(Cl)c1)c1ccc(Br)o1	82*	3	18	22	37
Cc1[nH]c(=S)c(C#N)c(C)c1CCC#N	69*	-3	.	.	51*	Diaphorase 10uM=11;Diaphorase 30uM=-3
CCOc1ccccc1NS(=O)(=O)c1cccs1	99*	-1	7	0	72*	Diaphorase 10uM=68*;Diaphorase 30uM=61*
CCOC(=O)c1ccc(-n2c(N)c(C(=O)NCC3CCCO3)sc2=S)cc1 (configuration not stated)	74*	-2	15	10	53*	Diaphorase 10uM=11;Diaphorase 30uM=12
Cc1ccsc1/C=N/NC(=O)c1cccc(S(=O)(=O)Nc2ccccc2Cl)c1	64*	-8	22	-9	60*	Diaphorase 10uM=43;Diaphorase 30uM=47
COC(=O)CCCC1=CC2=CC(=O)C(C)(OC(=O)c3cccs3)C(=O)C2=CN1CCCOC(C)C (configuration not stated)	62*	22	.	.	20
Cc1cccc(N(C)c2ncnc3onc(-c4ccc(F)cc4)c23)c1C	5	-3	.	.	.
CCN1CCN(CC(=O)n2c3c(c4ccccc42)CC(C)CC3)CC1 (configuration not stated)	24	-7	11	-38	.
